Only some compounds are listed: those with a hit (about 3.1% of all), similar ones and a draw of the others.
PAFAH1B3 inh: blocks human PAF acetylhydrolase 1B catalytic subunit 3. 340,000 tested, 0.28% active. recombinant PAFAH1B3, FP-rhodamine probe, fluorescence polarization. inhibition, % at 3.39 µM. Q15102;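 active = inhibition above the screen-wide average of all tested compounds plus 3 SD, cut at about 25% in these data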
PAFAH2 FP inh: inhibitors of human PAFAH2. Q99487. 340,000 tested, 0.99% active. inhibition, % at 3.39 µM. recombinant PAFAH2, FP-rhodamine activity probe, fluorescence polarization;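 active = inhibition above the mean over all tested compounds plus 3 SD, cut at about 30% in these data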;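 also: inhibitors block probe labeling of enzyme so polarization drops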
PAFAH1B2 inh: PAFAH1B2 (human) inhibition; P68402; inhibition, % at 3.39 µM; 340,000 tested, 1.2% active; recombinant PAFAH1B2, FP-rhodamine activity probe, fluorescence polarization; AID 492953;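 active = inhibition above the mean of all tested compounds plus 3 SD, cut at about 24% in these data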
Apaf1 inhib: blocks human Apaf-1 apoptosome activity. O14727. reconstituted apoptosome caspase-3 activity, DEVD-Rh110 fluorescence. inhibition, % at 20 µM. 330,000 tested, 0.71% active; active = inhibition of at least 40% at 20 µM
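System: reconstituted apoptosome with Apaf-1, cytochrome c, caspase-9, procaspase-3, dATP; Signal: Rh110 fluorescence intensity; Schedule: 30 min compound preincubation, 50 min activation, room temperature; Reagent: cytochrome c trigger plus (Z-DEVD)2-Rh110 caspase-3 substrate.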
pPAFAH FP inh: pPAFAH (human) enzyme inhibition | 330,000 tested, 1.5% active | Q13093 | recombinant pPAFAH, FP-rhodamine probe fluorescence polarization | AID 463082 | inhibition, % at 3.39 µM;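 active = inhibition above the mean inhibition across the screen plus 3 SD, cut at about 25% in these data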;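 also: inhibitors block binding of the rhodamine activity-based probe so polarization drops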
pPAFAH confirm: pPAFAH (human) inhibition, confirmed; shares compounds with pPAFAH FP inh; recombinant pPAFAH, FP-Rh probe fluorescence polarization; inhibition, % at 3.39 µM; 2,300 tested, 72% active;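 active = mean inhibition of the triplicate above the hit cutoff set for the earlier primary screen, cut at about 25% in these data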
A number is an active result; - = inactive; . = not tested or not shown.

SMILES | PAFAH1B3 inh | PAFAH2 FP inh | PAFAH1B2 inh | Apaf1 inhib | pPAFAH FP inh | pPAFAH confirm
CC(C)Oc1ccccc1NC(=O)CSc1nccn1C | - | - | - | - | - | .
C/C(CC(=O)N1CCN(C=O)CC1)=N\NC(=O)c1cc2ccccc2cc1O | - | - | - | - | 54 | -
Nc1ccc2c(c1)-c1ccccc1S(=O)(=O)N2 | - | - | - | - | 65 | -
CSc1ccc(S(=O)(=O)N2CCC(C(=O)N3CCc4ccccc4C3)CC2)cc1 | - | - | - | - | - | .
CCOc1ccc(-n2ccnc2)nn1 | - | - | - | - | 45.3 | -
COC(=O)c1cc(S(=O)(=O)N2CCC(c3cc(OC)ccc3OC)C2)c[nH]1 (configuration not stated) | - | - | - | - | - | .
Cc1cccc(Cc2cnc(N3C(=N)SC(C)C3=O)s2)c1 (configuration not stated) | - | - | - | - | 43 | 33
NC(=O)C1CCN(c2nc(-c3cccs3)cs2)CC1 | - | - | - | - | - | .
O=C(N/N=C/c1c[nH]c2ccccc12)c1ccccc1 | - | - | - | - | - | .
Cc1ccc(S(=O)(=O)N2CCN(C(=O)COC(=O)c3ccccn3)CC2)c(C)c1 | - | - | - | - | 44 | -
CC(=O)N1CCN(c2ccc(Nc3nc(C)nc4c3oc3ccccc34)cc2)CC1 | - | - | - | - | 40 | 34
Oc1ccc(-c2csc(Nc3ccccn3)n2)cc1O | - | - | - | - | 40 | 32
Cc1c(Br)c(=O)oc2c(Br)c(O)c(O)cc12 | 47 | 83 | 51 | . | 63 | 81
Cc1ccc(S(=O)(=O)N2[C@@H](c3ccc(C(C)(C)C)cc3)C(C(=O)O)=CC[C@H]2c2ccc(Cl)cc2)cc1 | - | - | 90 | - | 37 | 54
O=c1c(-c2ccc([N+](=O)[O-])cc2)coc2c(O)c(O)ccc12 | - | - | - | - | 54 | 78
O=C(NNC(=O)C12CC3CC(CC(C3)C1)C2)c1ccncc1 | - | - | - | - | - | .
COc1ccc(OC)c(CN2CCCC(C(=O)c3ccccc3SC)C2)c1 (configuration not stated) | - | - | - | - | 58 | -
S=c1[nH]nc(-c2cc(-c3ccccc3)n[nH]2)n1/N=C/c1ccc(Br)s1 | - | - | - | - | 53.7 | 70.0
C/C(=N\NC(=O)c1cc2ccccc2cc1O)c1cc2ccccc2o1 | - | - | - | - | 41 | 34
COc1ccc(S(=O)(=O)Nc2c(C)n(C)n(-c3ccccc3)c2=O)c(Cl)c1Cl | - | - | - | - | 62.1 | -
O=C(COC(=O)c1cccc2ccccc12)Nc1ncc(C(F)(F)F)cc1Cl | - | - | - | - | - | .
CC1CCN(C(=O)COC(=O)/C=C/c2ccc([N+](=O)[O-])cc2)CC1 | - | - | - | - | - | .
O=[N+]([O-])c1ccccc1NC(=S)N/N=C/c1ccc(O)c(O)c1 | - | 49 | - | - | 59 | 64
Nc1c(S(=O)(=O)O)cc(NC(=O)c2ccccc2)c2c1C(=O)c1ccccc1C2=O | 49 | 54 | 34 | - | 84 | 90
C#CCNc1cc(C)nc2ncnn12 | - | - | - | - | 51 | -
SMILES | PAFAH1B3 inh | PAFAH2 FP inh | PAFAH1B2 inh | Apaf1 inhib | pPAFAH FP inh | pPAFAH confirm
O=C1C(Cl)=C(NCCCN2CCOCC2)C(=O)c2ccccc21 | - | - | - | . | . | .
COc1cccc(C2C3=C(CCCC3=O)NC3=C2C(=O)c2ccccc23)c1 (configuration not stated) | . | . | . | - | - | .
CC(=O)Nc1ccc(NC(=O)COC(=O)/C=C/c2ccc3c(c2)OCO3)cc1 | - | - | - | - | - | .
CCCCN1Cc2c(nc3cc(-c4ccco4)[nH]n3c2=O)C1=O | - | 32 | - | - | 63 | -
CC1CCCC(C)N1C(=O)COC(=O)/C=C/c1ccco1 (configuration not stated) | - | - | - | - | - | .
O=C(C[C@H]1C/C=C\CC[C@H](Cc2ccc(F)cc2)C(=O)OC[C@H]2CCCN2C1=O)N[C@H](CO)Cc1ccccc1 | - | - | - | - | - | .
C/C(=N\NC(=O)c1ccccc1O)C1C(=O)c2ccccc2C1=O | 28 | 30 | - | - | 49 | 40
O=C(NCCc1nnc2ccc(N3CCCC3)nn12)c1ccccc1 | - | - | - | - | - | .
CCN(CC(=O)Nc1ccc(NC(C)=O)cc1)C(=O)c1ccccc1CCc1ccccc1 | - | - | - | - | - | .
Cc1ccc(CNC(=O)c2ccccc2NC(=O)CN2CC(C)OC(C)C2)cc1 (configuration not stated) | - | - | - | - | - | .
N#C/C(=C/c1ccc(O)c(O)c1)c1nc2ccccc2[nH]1 | 58 | 62 | 45 | - | 63 | 79

Bioassay records deposited in PubChem by several laboratories.
